Experimental data published in ChEMBL document CHEMBL3120102, “Structure-based design, synthesis and biological evaluation of novel anthra[1,2-d]imidazole-6,11-dione homologues as potential antitumor agents” (2013).

Experiments:
Format in all cases: functional
[1] = tested on: CAKI-1; assay: Cytotoxicity against human CAKI-1 cells assessed as cell growth at 10 uM after 48 hrs by SRB assay; conditions: CAKI-1, 48 h, read-out: Activity
[2] = tested on: U-251; assay: Cytotoxicity against human U251 cells assessed as growth inhibition after 48 hrs by SRB assay
Outline: (§1)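 NCI 60-cell-line screen, two stages. Five-dose testing at […]. Cellular protein measured by sulforhodamine B colorimetry after 48 h drug exposure. A time-zero control and drug-free plates are used to derive GI50, TGI and LC50 from dose-response curves plotted as log10 concentration per cell line.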

[3] = tested on: SNB-75; assay: Cytotoxicity against human SNB75 cells assessed as growth inhibition after 48 hrs by SRB assay; outline: as §1
[4] = tested on: K562; assay: Cytotoxicity against human K562 cells assessed as growth inhibition after 48 hrs by SRB assay
Outline: (§2)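 NCI 60-cell-line five-dose screen at […]. Drug exposure was 48 h, followed by sulforhodamine B protein staining. GI50, TGI and LC50 were calculated against a time-zero control and untreated plates, with dose–response curves plotted from log10 concentration.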

[5] = tested on: IGROV-1; assay: Cytotoxicity against human IGROV1 cells assessed as growth inhibition after 48 hrs by SRB assay; outline: as §2
[6] = (§3) Cytotoxicity against human UACC257 cells assessed as growth inhibition after 48 hrs by SRB assay; conditions: UACC-257, 48 h; outline: as §1
[7] = tested on: UACC-257; assay: as §3; outline: as §1
[8] = tested on: SK-OV-3; assay: Cytotoxicity against human SKOV3 cells assessed as growth inhibition after 48 hrs by SRB assay
Outline: (§4)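 NCI 60-cell-line screen, five-dose stage: each cell line exposed for 48 h to five concentrations spanning five log steps; cellular protein measured by sulforhodamine B colorimetry. A time-zero cell control and plates without drug are used to derive GI50, TGI and LC50 from log-concentration dose-response curves.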

[9] = tested on: A549; assay: Cytotoxicity against human A549 cells assessed as growth inhibition after 48 hrs by SRB assay; outline: as §2
[10] = tested on: ACHN; assay: Cytotoxicity against human ACHN cells assessed as growth inhibition after 48 hrs by SRB assay; outline: as §2
[11] = tested on: NCI-H226; assay: Cytotoxicity against human NCI-H226 cells assessed as growth inhibition after 48 hrs by SRB assay; outline: as §4
[12] = tested on: SK-MEL-5; assay: Cytotoxicity against human SK-MEL-5 cells assessed as growth inhibition after 48 hrs by SRB assay; outline: as §4
[13] = tested on: HT-29; assay: Cytotoxicity against human HT-29 cells assessed as growth inhibition after 48 hrs by SRB assay; outline: as §2
[14] = tested on: KM12; assay: Cytotoxicity against human KM12 cells assessed as growth inhibition after 48 hrs by SRB assay; outline: as §2
[15] = tested on: COLO 205; assay: Cytotoxicity against human COLO205 cells assessed as growth inhibition after 48 hrs by SRB assay; outline: as §2
[16] = tested on: SNB-19; assay: Cytotoxicity against human SNB19 cells assessed as growth inhibition after 48 hrs by SRB assay; outline: as §1
[17] = tested on: MOLT-4; assay: Cytotoxicity against human MOLT4 cells assessed as growth inhibition after 48 hrs by SRB assay; outline: as §4
[18] = tested on: MCF7; assay: Cytotoxicity against human MCF7 cells assessed as growth inhibition after 48 hrs by SRB assay; outline: as §4
[19] = tested on: SK-MEL-2; assay: Cytotoxicity against human SK-MEL-2 cells assessed as growth inhibition after 48 hrs by SRB assay; outline: as §4
[20] = tested on: HOP-62; assay: Cytotoxicity against human HOP62 cells assessed as growth inhibition after 48 hrs by SRB assay; outline: as §2
[21] = tested on: SW-620; assay: Cytotoxicity against human SW620 cells assessed as growth inhibition after 48 hrs by SRB assay; outline: as §1
[22] = tested on: Malme-3M; assay: Cytotoxicity against human MALME-3M cells assessed as growth inhibition after 48 hrs by SRB assay; outline: as §2
[23] = tested on: MDA-MB-435; assay: Cytotoxicity against human MDA-MB-435 cells assessed as growth inhibition after 48 hrs by SRB assay; outline: as §4
[24] = tested on: MDA-MB-231; assay: Cytotoxicity against human MDA-MB-231 cells assessed as growth inhibition after 48 hrs by SRB assay; outline: as §4
[25] = tested on: SK-MEL-28; assay: Cytotoxicity against human SK-MEL-28 cells assessed as growth inhibition after 48 hrs by SRB assay; outline: as §4
[26] = tested on: SR; assay: Cytotoxicity against human SR cells assessed as growth inhibition after 48 hrs by SRB assay; outline: as §1
[27] = tested on: HL-60(TB); assay: Cytotoxicity against human HL-60(TB) cells assessed as growth inhibition after 48 hrs by SRB assay
Outline: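 NCI 60-cell panel five-concentration stage (0.01, 0.1, 1, 10, 100) in HL-60(TB). Cellular protein was measured by sulforhodamine B colorimetry after 48 h of exposure. A time-zero cell control and untreated plates allowed calculation of GI50, TGI and LC50. These were read from log10 concentration dose-response curves.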

[28] = read-out: LC50 (the source's name)

O=C1c2ccccc2C(=O)c2c1ccc1[nH]c(=S)[nH]c21
growth at 10 µM [1]: 91.2%

O=C1c2ccccc2C(=O)c2c1ccc1nc(SCCN3CCCC3)[nH]c21
growth inhibition (GI) [2]: Dose-dependent effect
GI50 ([2]; U-251, 48 h): 6.84 µM
TGI ([2]; U-251, 48 h): 20.3 µM
CC50 ([2]; U-251, 48 h, read-out: LC50 (the source's name)): 47.1 µM
growth inhibition (GI) [3]: Dose-dependent effect
GI50 ([3]; SNB-75, 48 h): 12.3 µM
LC50 ([3]; SNB-75, 48 h): 51.5 µM
TGI ([3]; SNB-75, 48 h): 25.2 µM
growth inhibition (GI) [4]: Dose-dependent effect
GI50 ([4]; K562, 48 h): 1.7 µM
TGI ([4]; K562, 48 h): 5.2 µM
CC50 ([4]; K562, 48 h, read-out: LC50 (the source's name)): 72 µM
growth inhibition (GI) [5]: Dose-dependent effect
GI50 ([5]; IGROV-1, 48 h): 0.56 µM
LC50 ([5]; IGROV-1, 48 h): 22.4 µM
TGI ([5]; IGROV-1, 48 h): 3.39 µM
GI50 [6]: 18 µM
LC50 [6]: 56.8 µM
TGI [6]: 31.9 µM
growth inhibition (GI) [7]: Dose-dependent effect
growth inhibition (GI) [8]: Dose-dependent effect
GI50 ([8]; SK-OV-3, 48 h): 10.5 µM
LC50 (concentration killing 50% of cells present at time zero) ([8]; SK-OV-3, 48 h): 54 µM
TGI ([8]; SK-OV-3, 48 h): 23.8 µM
growth inhibition (GI) [9]: Dose-dependent effect
GI50 ([9]; A549, 48 h): 3.8 µM
TGI ([9]; A549, 48 h): 15 µM
GI50 [10]: 2.34 µM
TGI [10]: 16.5 µM
growth inhibition (GI) [10]: Dose-dependent effect
CC50 [10, 28]: 41.1 µM
growth inhibition (GI) [11]: Dose-dependent effect
TGI ([11]; NCI-H226, 48 h): 36.6 µM
growth inhibition (GI) [12]: Dose-dependent effect
GI50 ([12]; SK-MEL-5, 48 h): 12.9 µM
LC50 (concentration killing 50% of cells relative to time zero) ([12]; SK-MEL-5, 48 h): 54.8 µM
TGI ([12]; SK-MEL-5, 48 h): 26.6 µM
growth inhibition (GI) [13]: Dose-dependent effect
GI50 ([13]; HT-29, 48 h): 1.81 µM
TGI ([13]; HT-29, 48 h): 4.66 µM
CC50 ([13]; HT-29, 48 h, read-out: LC50 (the source's name)): 15.2 µM
growth inhibition (GI) [14]: Dose-dependent effect
GI50 ([14]; KM12, 48 h): 2.32 µM
TGI ([14]; KM12, 48 h): 6.16 µM
CC50 ([14]; KM12, 48 h, read-out: LC50 (the source's name)): 24.4 µM
growth inhibition (GI) [15]: Dose-dependent effect
GI50 ([15]; COLO 205, 48 h): 3.07 µM
LC50 ([15]; COLO 205, 48 h): 58.6 µM
TGI ([15]; COLO 205, 48 h): 16.7 µM
growth inhibition (GI) [16]: Dose-dependent effect
GI50 ([16]; SNB-19, 48 h): 17.1 µM
LC50 ([16]; SNB-19, 48 h): 59.7 µM
TGI ([16]; SNB-19, 48 h): 31.9 µM
growth inhibition (GI) [17]: Dose-dependent effect
GI50 ([17]; MOLT-4, 48 h): 1.51 µM
LC50 (50% lethal concentration) ([17]; MOLT-4, 48 h): 19.1 µM
TGI ([17]; MOLT-4, 48 h): 4.29 µM
growth inhibition (GI) [18]: Dose-dependent effect
GI50 ([18]; MCF7, 48 h): 1.74 µM
LC50 (concentration killing 50% of cells) ([18]; MCF7, 48 h): 45.6 µM
TGI ([18]; MCF7, 48 h): 7.52 µM
growth inhibition (GI) [19]: Dose-dependent effect
GI50 ([19]; SK-MEL-2, 48 h): 17.1 µM
LC50 (50% lethal concentration) ([19]; SK-MEL-2, 48 h): 63.5 µM
TGI ([19]; SK-MEL-2, 48 h): 32.9 µM
growth inhibition (GI) [20]: Dose-dependent effect
GI50 ([20]; HOP-62, 48 h): 18 µM
TGI ([20]; HOP-62, 48 h): 33.2 µM
growth inhibition (GI) [21]: Dose-dependent effect
GI50 ([21]; SW-620, 48 h): 1.94 µM
LC50 ([21]; SW-620, 48 h): 19.7 µM
TGI ([21]; SW-620, 48 h): 5.09 µM
GI50 [22]: 14 µM
TGI [22]: 28.8 µM
growth inhibition (GI) [22]: Dose-dependent effect
CC50 [22, 28]: 59.4 µM
growth inhibition (GI) [23]: Dose-dependent effect
GI50 ([23]; MDA-MB-435, 48 h): 4.18 µM
LC50 ([23]; MDA-MB-435, 48 h): 43.9 µM
TGI ([23]; MDA-MB-435, 48 h): 16.2 µM
growth inhibition (GI) [24]: Dose-dependent effect
GI50 ([24]; MDA-MB-231, 48 h): 4.46 µM
LC50 ([24]; MDA-MB-231, 48 h): 43.9 µM
TGI ([24]; MDA-MB-231, 48 h): 16.2 µM
growth inhibition (GI) [25]: Dose-dependent effect
GI50 ([25]; SK-MEL-28, 48 h): 2.2 µM
LC50 ([25]; SK-MEL-28, 48 h): 9.08 µM
TGI ([25]; SK-MEL-28, 48 h): 4.47 µM
GI50 [26]: 1.48 µM
LC50 (50% lethal concentration) [26]: 86.3 µM
TGI [26]: 4.19 µM
growth inhibition (GI) [26]: Dose-dependent effect
growth inhibition (GI) [27]: Dose-dependent effect
GI50 ([27]; HL-60, 48 h): 1.13 µM
LC50 ([27]; HL-60, 48 h): 57.6 µM
TGI ([27]; HL-60, 48 h): 11.9 µM
